The array DNA melting data of Ke et al. (doi:10.1101/2024.01.08.574731)

Columns and labels:
[1] = folding enthalpy; higher = less favourable; fluorescence melt of hairpins on a sequencing array, two-state fit; conditions: sodium 0.088 M
Procedure, shortened: (§1)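 With Cy3 and quencher oligos annealed, library hairpins on a sequenced MiSeq flow cell were imaged for Cy3 fluorescence in 50 mM Na-HEPES pH 8.0, 25 mM NaCl, in 2.5 °C steps up to 60 °C. Melting temperature and folding enthalpy were derived from bootstrapped two-state fits of signals normalised to pre-quench Cy3 and to control constructs. Four replicates were combined by inverse variance, with fitted temperatures raised by 9.35 °C to match UV melts.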

[2] = melting temperature; fluorescence melt of hairpins on a sequencing array, two-state fit, raised by 9.35 °C to match UV melts; conditions: sodium 0.088 M
Procedure, shortened: as §1

Row | Sequence | folding enthalpy [1] | Tm [2]
1 | GATCTGCGTCCAGATC ((((((....)))))) | -30.1 kcal/mol | 48.3 °C
2 | GATCTGCTCTCAGATC ((((((....)))))) | -36.6 kcal/mol | 48.4 °C
3 | GATCTGGAATCAGATC ((((((....)))))) | -40.5 kcal/mol | 54.3 °C
4 | GATCTGGACACAGATC ((((((....)))))) | -38.8 kcal/mol | 58.5 °C
5 | GATCTGGACCAGATC ((((((...)))))) | -39.7 kcal/mol | 49.9 °C
6 | GATCTGGACCCAGATC ((((((....)))))) | -43.8 kcal/mol | 53 °C
7 | GATCTGGACGCAGATC ((((((....)))))) | -47 kcal/mol | 51.3 °C
8 | GATCTGGAGCCAGATC ((((((....)))))) | -37.6 kcal/mol | 49.5 °C
9 | GATCTGGATTCAGATC ((((((....)))))) | -39.3 kcal/mol | 48.6 °C
10 | GATCTGGCCGCAGATC ((((((....)))))) | -36 kcal/mol | 52.3 °C
11 | GATCTGGCGCAGATC ((((((...)))))) | -27.4 kcal/mol | 47.5 °C
12 | GATCTGGCGCCAGATC ((((((....)))))) | -47.8 kcal/mol | 60.5 °C
13 | GATCTGGCTTCAGATC ((((((....)))))) | -37.8 kcal/mol | 50.6 °C
14 | GATCTGGGAAACCAGATC (((((((....))))))) | -45.4 kcal/mol | 58.5 °C
15 | GATCTGGGAAACCAGGTC ((.((((....)))).)) | -25 kcal/mol | 48.4 °C
16 | GATCTGGGAGCAGATC ((((((....)))))) | -35.4 kcal/mol | 53.8 °C
17 | GATCTGGGATCAGATC ((((((....)))))) | -40.7 kcal/mol | 53.3 °C
18 | GATCTGGGCCCAGATC ((((((....)))))) | -56.3 kcal/mol | 58.9 °C
19 | GATCTGGTAACAGATC ((((((....)))))) | -27 kcal/mol | 60.5 °C
20 | GATCTGGTGCAGATC ((((((...)))))) | -31.1 kcal/mol | 49.5 °C

Row | Sequence | folding enthalpy [1] | Tm [2]
21 | GATCTGGTTTCAGATC ((((((....)))))) | -35.9 kcal/mol | 51.1 °C
22 | GATCTGTAACAGATC ((((((...)))))) | -33.5 kcal/mol | 48.6 °C
23 | GATCTGTAGCAGATC ((((((...)))))) | -37.4 kcal/mol | 47.3 °C
24 | GATCTGTCATCAGATC ((((((....)))))) | -38.1 kcal/mol | 50.1 °C
25 | GATCTGTCGGCAGATC ((((((....)))))) | -45.6 kcal/mol | 51.1 °C
26 | GATCTGTCGTCAGATC ((((((....)))))) | -37.6 kcal/mol | 50.5 °C
27 | GATCTGTCTCAGATC ((((((...)))))) | -28.1 kcal/mol | 49.3 °C
28 | GATCTGTCTCCAGATC ((((((....)))))) | -45.9 kcal/mol | 48.4 °C
29 | GATCTGTGACCAGATC ((((((....)))))) | -36.5 kcal/mol | 47.8 °C
30 | GATCTGTGATCAGATC ((((((....)))))) | -34 kcal/mol | 49.2 °C
31 | GATCTGTGCCAGATC ((((((...)))))) | -38 kcal/mol | 51.1 °C
32 | GATCTGTGCGCAGATC ((((((....)))))) | -47.1 kcal/mol | 57 °C
33 | GATCTGTGGACAGATC ((((((....)))))) | -45.1 kcal/mol | 53.2 °C
34 | GATCTGTGTTCAGATC ((((((....)))))) | -34.2 kcal/mol | 51.7 °C
35 | GATCTGTTAGCAGATC ((((((....)))))) | -42.9 kcal/mol | 52.3 °C
36 | GATCTGTTCCCAGATC ((((((....)))))) | -33.7 kcal/mol | 48.6 °C
37 | GATCTGTTTACAGATC ((((((....)))))) | -44.4 kcal/mol | 58.6 °C
38 | GATCTTAAAAAAGATC ((((((....)))))) | -20.3 kcal/mol | 33.7 °C
39 | GATCTTAAAGAAGATC ((((((....)))))) | -16.8 kcal/mol | 34.8 °C
40 | GATCTTAACAAAGATC ((((((....)))))) | -33 kcal/mol | 42.5 °C
